Reference: ChEMBL document CHEMBL1123902, “Synthesis and antiinflammatory and analgesic activity of 5-aroyl-1,2-dihydro-3H-pyrrolo[1,2-a]pyrrole-1-carboxylic acids. The 6-substituted compounds” (1987)

What was measured:
Assay type in all cases: functional
[1] = test system: Rattus norvegicus; assay: Antiinflammatory activity was determined by inhibition of carrageenan-induced edema in rat paw with respect to phenylbutazone
Procedure, shortened: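 Carrageenan-induced rat paw edema; potency expressed as ED30 relative to phenylbutazone as reference; number of rats recorded.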

[2] = organism: Mus musculus; assay: Analgesic activity in mice by phenyl quinone-induced writhing assay with respect to aspirin.
Procedure, shortened: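 Phenylquinone-induced writhing in mice; potency expressed as ED50 with 95% confidence limits, relative to aspirin as reference; number of mice recorded per test.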

[3] = Ratio of MED GI erosion to ED30 for carrageenan rat paw was determined
Procedure, shortened: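 Therapeutic ratio calculated as the minimum erosive dose from the 7-day rat gastrointestinal erosion assay divided by the ED30 from the carrageenan rat paw edema assay.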

[4] = organism: Rattus norvegicus; assay: Antiinflammatory activity was determined by inhibition of adjuvant-induced arthritis in rats with respect to naproxen
[5] = organism: Rattus norvegicus; assay: Gastrointestinal erosive activity was determined by 7-day chronic assay in rats; settings: 168 h, read-out: MED
Procedure, shortened: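 Chronic 7-day gastrointestinal erosion assay in rats; read-out is the minimum dose producing erosion (MED).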

[6] = organism: Rattus norvegicus; assay: Antiinflammatory activity was determined by inhibition of cotton pellet granuloma in rats with respect to Indomethacin
[7] = organism: Rattus norvegicus; assay: Antiinflammatory activity was determined by inhibition of cotton pellet granuloma in rats with respcet to Indomethacin
[8] = organism: Rattus norvegicus; assay: Antiinflammatory activity was determined to inhibit cotton pellet granuloma in rats with respcet to Indomethacin
[9] = organism: Rattus norvegicus; assay: Antiinflammatory activity was determined to inhibit adjuvant-induced arthritis in rats with respect to naproxen

CCc1cc2n(c1C(=O)c1ccc(F)cc1)CCC2C(=O)O (stereo not given)
relative potency [1]: 46
relative potency [2]: 121

COCCc1cc2n(c1C(=O)c1ccccc1)CCC2C(=O)O (stereo not given)
ED30 [1]: ≤ 0.3 mg/kg
relative potency [2]: 7.6

COCCCc1cc2n(c1C(=O)c1ccc(F)cc1)CCC2C(=O)O (stereo not given)
relative potency [1]: < 3
relative potency [2]: ~1

Cc1cc(CC(=O)O)n(C)c1C(=O)c1ccc(Cl)cc1 [ZOMEPIRAC]
relative potency [1]: 26
relative potency [2]: 36
Therapeutic index [3]: 17

Cc1cc2n(c1C(=O)c1ccccc1)CCC2C(=O)O (stereo not given)
relative potency [4]: 1
relative potency [1]: 43
minimal effective dose [5]: 1.7 mg/kg
relative potency [6]: 1
relative potency [2]: 250
Therapeutic index [3]: 5

Cc1ccc(C(=O)c2c(Cl)cc3n2CCC3C(=O)O)cc1 (stereo not given)
relative potency [4]: 11
relative potency [1]: 32
relative potency [7]: 0.2
minimal effective dose [5]: 5 mg/kg
relative potency [2]: 158
Therapeutic index [3]: 11

Cc1ccc(C(=O)c2c(C)cc3n2CCC3C(=O)O)cc1 (stereo not given)
relative potency [4]: 3
relative potency [1]: 43
relative potency [7]: 0.7
minimal effective dose [5]: 2.5 mg/kg
relative potency [2]: 250
Therapeutic index [3]: 7

CS(=O)(=O)c1ccc(C(=O)c2c(Cl)cc3n2CCC3C(=O)O)cc1 (stereo not given)
relative potency [1]: < 1
relative potency [2]: ≤ 0.8

O=C(c1ccc(F)cc1)c1c(Br)cc2n1CCC2C(=O)O (stereo not given)
relative potency [1]: 96
relative potency [2]: 120

C1CCC(NC2CCCCC2)CC1.Cc1cc2n(c1C(=O)c1ccccc1)CCC2(C)C(=O)O (stereo not given)
relative potency [1]: < 7
relative potency [2]: 40

COc1ccc2c(c1)c(CC(=O)O)c(C)n2C(=O)c1ccc(Cl)cc1 [INDOMETHACIN]
relative potency [8]: 1
relative potency [1]: 16
relative potency [9]: 7
relative potency [2]: 60

O=C(c1ccccc1)c1c(Br)cc2n1CCC2C(=O)O (stereo not given)
relative potency [1]: 7.4
relative potency [2]: 314

O=C(c1ccc(Cl)cc1)c1c(Cl)cc2n1CCC2C(=O)O (stereo not given)
relative potency [4]: 40
relative potency [1]: 88
relative potency [7]: 3
minimal effective dose [5]: ~0.2 mg/kg
relative potency [2]: 167
Therapeutic index [3]: 1

Cc1cc2n(c1C(=O)c1ccc(F)cc1)CCC2C(=O)O (stereo not given)
relative potency [4]: 3
relative potency [1]: 103
relative potency [7]: 1
minimal effective dose [5]: 1.2 mg/kg
relative potency [2]: 302
Therapeutic index [3]: 12

Cc1cc2n(c1C(=O)c1ccc(Cl)cc1)CCC2C(=O)O (stereo not given)
relative potency [4]: 3.5
relative potency [1]: 122
relative potency [7]: 2
minimal effective dose [5]: 0.6 mg/kg
relative potency [2]: 167
Therapeutic index [3]: 5

COCCCc1cc2n(c1C(=O)c1ccc(Cl)cc1)CCC2C(=O)O (stereo not given)
relative potency [1]: 1.2
relative potency [2]: ≥ 1.5

O=C(c1ccccc1)c1c(Cl)cc2n1CCC2C(=O)O (stereo not given)
relative potency [4]: < 8
relative potency [1]: 10
relative potency [7]: 0.6
minimal effective dose [5]: ~1.7 mg/kg
relative potency [2]: 246
Therapeutic index [3]: 1

COCCc1cc2n(c1C(=O)c1ccc(Cl)cc1)CCC2C(=O)O (stereo not given)
ED30 [1]: < 0.3 mg/kg
relative potency [2]: 5

CCc1cc2n(c1C(=O)c1ccccc1)CCC2C(=O)O (stereo not given)
relative potency [1]: 26
relative potency [2]: 108

COc1ccc(C(=O)c2c(C)cc3n2CCC3C(=O)O)cc1 (stereo not given)
relative potency [1]: 73
relative potency [2]: 130

COCCc1cc2n(c1C(=O)c1ccc(F)cc1)CCC2C(=O)O (stereo not given)
ED30 [1]: ≤ 0.3 mg/kg
relative potency [2]: 1.1

O=C(c1ccc(F)cc1)c1c(Cl)cc2n1CCC2C(=O)O (stereo not given)
relative potency [4]: 13
relative potency [1]: 139
relative potency [7]: 1
minimal effective dose [5]: ~0.3 mg/kg
relative potency [2]: 151
Therapeutic index [3]: 3

CSc1ccc(C(=O)c2c(Cl)cc3n2CCC3C(=O)O)cc1 (stereo not given)
relative potency [1]: 68
relative potency [2]: 100

COc1ccc2cc([C@H](C)C(=O)O)ccc2c1 [NAPROXEN]
relative potency [8]: 0.2
relative potency [1]: 11
minimal effective dose [5]: 30 mg/kg
relative potency [9]: 1
relative potency [2]: 7
Therapeutic index [3]: 22

COc1ccc(C(=O)c2c(Cl)cc3n2CCC3C(=O)O)cc1 (stereo not given)
relative potency [4]: 4
relative potency [1]: 55
relative potency [7]: 0.7
minimal effective dose [5]: ~1.3 mg/kg
relative potency [2]: 201
Therapeutic index [3]: 5

COCCCc1cc2n(c1C(=O)c1ccccc1)CCC2C(=O)O (stereo not given)
relative potency [1]: < 10
relative potency [2]: ≤ 3
